# Source: ChEMBL document CHEMBL2331243, “Discovery and mechanism study of SIRT1 activators that promote the deacetylation of fluorophore-labeled substrate” (J Med Chem, 2013)
# Activity calls are given as the source filed them. No cut-off for these calls is given here.
# Legend:
# [1] = biological target: T1, NAD-dependent protein deacetylase sirtuin-1 (Homo sapiens, UniProt Q96EB6); experiment: Activation of N-terminal His6-tagged SIRT1 (156 to 664 amino acid residues) (unknown origin) expressed in Escherichia coli BL21(DE3) using ac-RHKKac-AMC as substrate after 45 mins by fluorometric analysis
# T1 sequence (Q96EB6 whole entry): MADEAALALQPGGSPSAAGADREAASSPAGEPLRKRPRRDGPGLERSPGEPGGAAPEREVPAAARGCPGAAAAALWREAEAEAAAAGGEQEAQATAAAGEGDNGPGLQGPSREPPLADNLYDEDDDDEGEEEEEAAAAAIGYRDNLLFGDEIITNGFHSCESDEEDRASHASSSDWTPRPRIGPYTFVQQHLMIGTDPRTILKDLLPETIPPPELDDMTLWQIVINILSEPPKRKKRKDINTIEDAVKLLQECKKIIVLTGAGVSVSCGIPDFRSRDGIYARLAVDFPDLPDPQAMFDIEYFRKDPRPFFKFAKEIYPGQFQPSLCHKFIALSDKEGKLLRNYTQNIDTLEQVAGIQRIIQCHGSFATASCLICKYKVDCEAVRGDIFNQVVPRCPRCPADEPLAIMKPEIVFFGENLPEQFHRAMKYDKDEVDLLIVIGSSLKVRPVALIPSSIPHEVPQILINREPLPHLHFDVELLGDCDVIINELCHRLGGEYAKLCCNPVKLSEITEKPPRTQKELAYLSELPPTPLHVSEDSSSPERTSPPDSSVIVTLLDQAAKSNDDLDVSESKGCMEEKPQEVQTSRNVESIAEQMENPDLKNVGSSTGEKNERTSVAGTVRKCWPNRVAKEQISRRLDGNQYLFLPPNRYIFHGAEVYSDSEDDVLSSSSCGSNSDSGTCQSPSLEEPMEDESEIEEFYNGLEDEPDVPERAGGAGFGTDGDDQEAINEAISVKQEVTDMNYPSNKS
# [2] = biological target: T2, NAD-dependent protein deacetylase sirtuin-1 (Homo sapiens) (UniProt Q96EB6); experiment: Activation of N-terminal His6-tagged SIRT1 (156 to 664 amino acid residues) (unknown origin) expressed in Escherichia coli BL21(DE3) using ac-RHKKac-AMC as substrate at 50 uM after 45 mins by fluorimetric analysis relative to control
# T2 sequence (whole entry): T1 sequence (Q96EB6 whole entry)
# Outline: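 Fluorogenic deacetylation screen: 1 μM SIRT1 with 750 μM NAD⁺ and 31.25 μM ac-RHKK_ac-AMC in Tris buffer (25 mM Tris, 137 mM NaCl, 2.7 mM KCl, 1 mM MgCl₂, pH 8.0). Compounds at 50 μM from DMSO stocks; DMSO alone as blank. Trypsin then releases AMC from deacetylated peptide; fluorescence read at 340/490 nm.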
# [3] = biological target: T2, NAD-dependent protein deacetylase sirtuin-1 (Homo sapiens); experiment: Activation of N-terminal His6-tagged SIRT1 (156 to 664 amino acid residues) (unknown origin) expressed in Escherichia coli BL21(DE3) using ac-RHKKac-NH2 as substrate after 45 mins by HPLC analysis
# [4] = biological target: T3, NAD-dependent protein deacetylase sirtuin-2 (Homo sapiens, UniProt Q8IXJ6); experiment: Activation of at N-terminal GST-tagged SIRT2 (34 to 356 amino acid residues) (unknown origin) expressed in Escherichia coli BL21(DE3) using ac-RHKKac-AMC as substrate after 45 mins by fluorometric analysis
# T3 sequence (Q8IXJ6 whole entry): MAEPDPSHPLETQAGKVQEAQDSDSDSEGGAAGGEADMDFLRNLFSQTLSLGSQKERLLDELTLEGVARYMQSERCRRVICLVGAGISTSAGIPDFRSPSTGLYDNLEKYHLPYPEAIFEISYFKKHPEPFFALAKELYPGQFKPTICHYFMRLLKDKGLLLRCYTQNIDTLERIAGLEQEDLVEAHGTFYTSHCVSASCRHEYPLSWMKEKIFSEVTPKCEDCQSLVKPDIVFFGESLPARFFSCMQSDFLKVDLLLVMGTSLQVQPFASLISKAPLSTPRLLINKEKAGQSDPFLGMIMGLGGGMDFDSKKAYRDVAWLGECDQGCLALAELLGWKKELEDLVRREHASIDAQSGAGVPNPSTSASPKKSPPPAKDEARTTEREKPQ
# Outline: (§1)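 Fluorescent deacetylation assay in 25 mM Tris, 137 mM NaCl, 2.7 mM KCl, 1 mM MgCl₂, pH 8.0, with 750 μM NAD⁺ and 31.25 μM ac-RHKK_ac-AMC. Enzyme was 3.6 μM SIRT3 or 4.2 μM GST-SIRT2, set to match SIRT1 activity. Trypsin released AMC from the deacetylated peptide, read at ex 340 / em 490 nm. Compounds were added from DMSO (DMSO as blank): single point at 50 μM, or 3-fold DMSO dilution series. EC1.5 (concentration giving 50% activity increase) and maximum activation were fitted to a dose–response function.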
# [5] = biological target: T4, NAD-dependent protein deacetylase sirtuin-2 (Homo sapiens) (UniProt Q8IXJ6); experiment: Activation of at N-terminal GST-tagged SIRT2 (34 to 356 amino acid residues) (unknown origin) expressed in Escherichia coli BL21(DE3) using ac-RHKKac-AMC as substrate at 50 uM after 45 mins by fluorometric analysis relative to control; outline: as §1
# T4 sequence (whole entry): T3 sequence (Q8IXJ6 whole entry)
# [6] = biological target: T2, NAD-dependent protein deacetylase sirtuin-1 (Homo sapiens); experiment: Activation of SIRT1 in human MCF7 cells assessed as reduction in doxorubicin-induced acetyl-p53 level up to 100 uM after 6 hrs by Western blotting analysis; type: cell-based
# Outline: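 MCF-7 cells were seeded at 1 × 10⁵ per well in DMEM with 10% FCS and grown 24 h at 37 °C, 5% CO₂. Graded compound concentrations were added together with 0.1 μM TSA and 5 μM doxorubicin for 6 h. Lysate (50 μg protein) was run on a 9% gel and blotted with an anti-acetyl-p53 (Lys382) polyclonal antibody at 4 °C overnight, then HRP anti-rabbit IgG with chemiluminescence.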
SMILES,EC50 [1],max activation [2],also measured
COc1c(Br)cc(/C=N/NC(=O)c2ccc(-c3ccccc3)cc2)c(O)c1Br,28.1 µM,242%,–
O=C(N/N=C/c1cc(Br)c(O)c(Br)c1O)c1ccc2c(c1)Cc1ccccc1-2,5.4 µM,212%,EC50 [4]: 16.5 µM; max activation [5]: 206%
COc1c(Br)cc(/C=N/NC(=O)c2ccc3cc(Br)ccc3c2)c(O)c1Br,–,119%,–
CS(=O)(=O)c1ccc2cc(C(=O)N/N=C/c3cc(Br)c(O)c(Br)c3O)ccc2c1,2.3 µM,368%,–
O=C(N/N=C/c1cc(Br)c(O)c(Br)c1O)c1ccc2cc(-c3ccco3)ccc2c1,2.6 µM,267%,–
O=C(N/N=C/c1cc(Br)c(O)c(Br)c1O)c1ccc(-c2ccco2)cc1,2.1 µM,374%,–
O=C(N/N=C/c1cc(Br)c(O)c(Br)c1O)c1ccc(C(F)(F)F)cc1,20.5 µM,161%,–
O=C(N/N=C/c1cc(Br)c(O)c(Br)c1O)c1ccc2ncccc2c1,55.2 µM,239%,–
O=C(N/N=C/c1cc(Br)c(O)c(Br)c1O)c1ccc(-c2ccncc2)cc1,1.6 µM,390%,–
O=C(N/N=C/c1cc(Br)c(O)c(Br)c1O)c1ccc2ccccc2c1,1.6 µM,331%,–
N#Cc1ccc2cc(C(=O)N/N=C/c3cc(Br)c(O)c(Br)c3O)ccc2c1,4.4 µM,433%,–
Cc1ccc(C(=O)N/N=C/c2cc(Br)c(O)c(Br)c2O)cc1,9.6 µM,161%,–
COc1ccc2cc(C(=O)N/N=C/c3cc(Br)c(O)c(Br)c3O)ccc2c1,0.9 µM,624%,Activity [6]: Active
O=C(N/N=C/c1cc(Br)c(O)c(Br)c1O)c1ccc(Cl)cc1,7 µM,174%,–
O=C(N/N=C/c1cc(Br)c(O)c(Br)c1O)c1cc2ccccc2cc1O,4.5 µM,375%,–
O=C(N/N=C/c1cc(Br)c(O)c(Br)c1O)c1ccc(-c2cccnc2)cc1,2 µM,314%,–
O=C(N/N=C/c1cc(Br)c(O)c(Br)c1O)c1ccc(-c2ccccc2C(F)(F)F)cc1,0.9 µM,216%,–
COc1c(/C=N/NC(=O)c2ccc3cc(Br)ccc3c2)cc(Br)c(O)c1Br,8.7 µM,298%,–
O=C(N/N=C/c1cc(Br)c(O)c(Br)c1O)c1ccc(-c2ccc3c(c2)OCO3)cc1,3.4 µM,380%,–
N#Cc1ccc(O)c(-c2ccc(C(=O)N/N=C/c3cc(Br)c(O)c(Br)c3O)cc2)c1,3.7 µM,196%,–
COc1cc(OC)cc(C(=O)N/N=C/c2cc(Br)c(O)c(Br)c2O)c1,–,112%,–

# Continued, in another order:
EC50 [1],max activation [2],SMILES,also measured
18.3 µM,212%,O=C(N/N=C/c1cc(Br)c(O)c(Br)c1O)c1cccc(-c2ccccc2)c1,–
1.8 µM,271%,COc1cc(C(=O)Nc2ccccc2-c2cn3c(CN4CCNCC4)csc3n2)cc(OC)c1OC,Activity [3]: inactive
25 µM,322%,O=C(Nc1ccccc1-c1cn2c(CN3CCNCC3)csc2n1)c1ccccc1,–
1.7 µM,246%,O=C(N/N=C/c1cc(Br)c(O)c(Br)c1O)c1ccc(-c2ccccc2)cc1,–
1.7 µM,270%,O=C(Nc1ccccc1-c1cn2c(CN3CCNCC3)csc2n1)c1ccncn1,–
130 µM,383%,O=C(Nc1ccccc1-c1cn2c(CN3CCNCC3)csc2n1)C1CCCC1,–
14 µM,130%,O=C(Cc1ccccc1)Nc1ccccc1-c1cn2c(CN3CCNCC3)csc2n1,–
31 µM,197%,COc1ccc(C(=O)Nc2ccccc2-c2cn3c(CN4CCNCC4)csc3n2)c(OC)c1,–
0.61 µM,381%,O=C(Nc1ccccc1-c1cn2c(CN3CCNCC3)csc2n1)c1cc2ccccc2o1,–
18.1 µM,191%,COc1c(/C=N/NC(=O)c2ccc(-c3ccccc3)cc2)cc(Br)c(O)c1Br,–
6.9 µM,380%,O=C(Nc1ccccc1-c1cn2c(CN3CCNCC3)csc2n1)c1ccc2occc2c1,–
–,781%,O=C(Nc1ccccc1-c1cn2c(CN3CCNCC3)csc2n1)c1cnc2ccccc2n1,–
2.3 µM,467%,O=C(N/N=C/c1cc(Br)c(O)c(Br)c1O)c1ccc(-c2ccccn2)cc1,–
3.7 µM,928%,COc1cccc(C(=O)Nc2ccccc2-c2cn3c(CN4CCNCC4)csc3n2)c1,–
0.99 µM,440%,O=C(Nc1ccccc1-c1cn2c(CN3CCNCC3)csc2n1)c1ccc2ccccc2n1,–
45 µM,208%,O=C(Nc1ccccc1-c1cn2c(CN3CCNCC3)csc2n1)c1cccc2cccnc12,–
0.68 µM,301%,O=C(Nc1ccccc1-c1cn2c(CN3CCNCC3)csc2n1)c1cnc2ccccc2c1,–
10.4 µM,157%,O=C(N/N=C/c1ccc(O)cc1O)c1ccc(-c2ccccc2)cc1,–
